Experimental data reported in article PMC3773219 (Biochemistry, 2013).

How the values were obtained:
protein kinases = conditions: cited from earlier work
Pim1 = Pim1 (Homo sapiens, UniProt P11309); assay: Enzyme coupled kinase assay, Pim1; format: biochemical; conditions: for reduction of Pim1 activity: relative to consensus peptide 2 (kcat/KM)
Outline: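 His6-tagged human Pim1 was expressed in E. coli and purified on Ni-NTA. It was treated with alkaline phosphatase, and phospho and non-phospho forms were separated on Q-Sepharose. The coupled PK/LDH assay ran at room temperature with 20 mM MgCl2, 100 mM Tris pH 7.4, 1 mM ATP, 1 mM PEP, 0.2 mM NADH and 0–2400 μM peptide or PTP-PEST catalytic domain (aa 5–300). It was started with 40–1200 nM Pim1, read at A340, and initial rates were fitted for kcat, KM and/or kcat/KM.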

GST-Csk = GST-Csk (Homo sapiens, UniProt P41240); assay: Enzyme coupled kinase assay, GST-Csk; format: biochemical; conditions: kcat/KM with GST-Csk relative to peptide 16
Outline: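 GST-tagged wild-type human Csk was expressed in E. coli DH5α and purified on glutathione-Sepharose. The pyruvate kinase/lactate dehydrogenase coupled assay ran at room temperature in 100 mM Tris pH 7.4 with 5 mM MnCl2, 5 mM NaCl, 5 mM KCl, 10 mM DTT, 1 mM ATP, 1 mM PEP, 0.2 mM NADH and 0–2400 μM peptide. It was started with 1–3 μM GST-Csk and A340 followed continuously. Initial rates (<2 min) were fitted to Michaelis-Menten or V = kcat[E][S]/KM.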

native Csk = conditions: cited from earlier work
MKK6 = target: T1, MKK6 (Homo sapiens, UniProt P52564, S207E/T211E); assay: Kinase assay by HPLC, MKK6; format: biochemical; conditions: peptide as MKK6 substrate
T1 sequence (P52564 1-334 S207E/T211E): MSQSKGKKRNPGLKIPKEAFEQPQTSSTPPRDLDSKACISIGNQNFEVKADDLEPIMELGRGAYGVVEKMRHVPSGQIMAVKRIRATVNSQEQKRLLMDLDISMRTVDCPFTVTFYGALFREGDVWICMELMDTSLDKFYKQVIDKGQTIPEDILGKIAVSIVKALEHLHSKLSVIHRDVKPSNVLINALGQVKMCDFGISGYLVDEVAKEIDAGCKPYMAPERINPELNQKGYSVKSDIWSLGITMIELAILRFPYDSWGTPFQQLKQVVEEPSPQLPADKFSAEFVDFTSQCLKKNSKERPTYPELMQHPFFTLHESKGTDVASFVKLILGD

Chain of Pim1 (P11309 whole entry, the tested form may be a part): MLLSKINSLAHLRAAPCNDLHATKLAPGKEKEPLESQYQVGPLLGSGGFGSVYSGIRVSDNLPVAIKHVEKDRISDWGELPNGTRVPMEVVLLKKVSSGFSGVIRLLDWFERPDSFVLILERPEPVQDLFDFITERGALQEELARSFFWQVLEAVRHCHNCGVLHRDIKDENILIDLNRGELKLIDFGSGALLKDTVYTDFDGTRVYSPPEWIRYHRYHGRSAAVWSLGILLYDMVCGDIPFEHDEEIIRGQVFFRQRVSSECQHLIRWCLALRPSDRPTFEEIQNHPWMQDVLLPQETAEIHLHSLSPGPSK
Chain of GST-Csk (P41240 whole entry): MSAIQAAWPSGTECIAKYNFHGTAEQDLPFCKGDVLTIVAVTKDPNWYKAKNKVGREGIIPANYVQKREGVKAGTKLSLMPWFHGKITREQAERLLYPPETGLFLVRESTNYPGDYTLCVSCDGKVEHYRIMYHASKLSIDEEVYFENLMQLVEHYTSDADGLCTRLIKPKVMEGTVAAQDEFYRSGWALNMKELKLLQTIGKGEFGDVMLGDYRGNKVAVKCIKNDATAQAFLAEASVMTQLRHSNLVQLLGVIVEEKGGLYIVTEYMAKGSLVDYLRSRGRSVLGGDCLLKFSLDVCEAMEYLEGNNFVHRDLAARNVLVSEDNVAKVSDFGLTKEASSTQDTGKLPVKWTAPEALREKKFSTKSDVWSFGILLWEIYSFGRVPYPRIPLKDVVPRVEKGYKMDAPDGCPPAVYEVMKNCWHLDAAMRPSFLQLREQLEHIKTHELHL

Nc1ncnc2c1ncn2[C@@H]1O[C@H](COP(=O)(O)OP(=O)(O)OP(O)(O)=S)[C@@H](O)[C@H]1O [[γ-S]ATP, adenosine 5′-O-(3-thio)triphosphate]
decrease of catalytic activity of kinases on substitution of [γ-S]ATP for ATP (protein kinases): 15–30 fold

AYAHPTGMYY [Peptide 5]
effect of substitution on Pim1 activity (Pim1; relative to consensus peptide 2): abolished the Pim1 activity

Ac-DDEPIYAELADIT-NH2 [Peptide 23]
more active than the previous consensus peptide (16) (GST-Csk): 11 fold

Ac-KKKKEEIYFFF-NH2 [Peptide 16, reference compound]
kcat/KM (native Csk; native Csk, previously reported): 6050 M⁻¹ s⁻¹

Ac-RRRYEILPTWNVY-NH2 [Peptide 13]
Km (MKK6): > 500 µM

Lck: Csk protein substrate
kcat/KM of Csk protein substrates (native Csk; protein substrates of Csk): 200000 M⁻¹ s⁻¹

RYRDPTGMYY [Peptide 6]
reduction of Pim1 activity (Pim1): 620 fold

RYRHPTPMYY [Peptide 7]
reduction of Pim1 activity (Pim1): 62 fold

B1: PTP-PEST: non-receptor protein tyrosine phosphatase; recombinant catalytic domain of human PTP-PEST (amino acids 5–300) (protein, UniProt Q05209 5-300, looked up, fragment)
chain: EILRKFIQRVQAMKSPDHNGEDNFARDFMRLRRLSTKYRTEKIYPTATGEKEENVKKNRYKDILPFDHSRVKLTLKTPSQDSDYINANFIKGVYGPKAYVATQGPLANTVIDFWRMIWEYNVVIIVMACREFEMGRKKCERYWPLYGEDPITFAPFKISCEDEQARTDYFIRTLLLEFQNESRRLYQFHYVNWPDHDVPSSFDSILDMISLMRKYQEHEDVPICIHCSAGCGRTGAICAIDYTWNLLKAGKIPEEFNVFNLIQEMRTQRHSAVQTKEQYELVHRAIAQLFEKQLQL
modifications: catalytic domain GST tag
kcat/KM (Pim1; recombinant PTP-PEST protein as Pim1 substrate, enzyme-coupled assay): 34000 M⁻¹ s⁻¹
